From ChEMBL document CHEMBL1141853, “A cyclitol derivative as a replication inhibitor from the marine sponge Petrosia sp” (1999)
In brackets after ≈: the same amount, converted by molar mass. Activity calls are given as the source filed them. No cut-off for these calls is given here.

What was measured:
A549 = assay: Cytotoxicity against human A549 cells; type: functional; conditions: read-out: ED50 (the source's name)
SK-OV-3 = assay: Cytotoxicity against human SKOV3 cells; type: functional; conditions: read-out: ED50 (the source's name)
SK-MEL-2 = assay: Cytotoxicity against human SK-MEL-2 cells; type: functional; conditions: read-out: ED50 (the source's name)
XF498 = assay: Cytotoxicity against human XF498 cells; type: functional; conditions: read-out: ED50 (the source's name)
HCT-15 = assay: Cytotoxicity against human HCT-15 cells; type: functional; conditions: read-out: ED50 (the source's name)
Simian virus 40 [1] = assay: Inhibition of SV40 DNA replication in human HeLa cells; type: functional, organism-based; conditions: Betapolyomavirus macacae
How it was run: (§1)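 Cell-free SV40 replication using HeLa cytosolic extract, SV40 T-Ag (0.6 µg) and SV40 origin pUC DNA (0.3 µg). Buffer is 40 mM creatine phosphate-di-Tris pH 7.7, creatine kinase, 7 mM MgCl2, 0.5 mM DTT, 4 mM ATP, rNTPs, dNTPs and 25 µM [3H]dTTP. Incubated 90 min at 37 °C; acid-insoluble radioactivity measured. Products separated on 1% agarose gel and autoradiographed.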

Simian virus 40 [2] = assay: Inhibition of SV40 DNA replication in human HeLa cells at 800 uM; type: functional; conditions: Betapolyomavirus macacae, read-out: INH; how it was run: as §1
[3] = target: T1, DNA topoisomerase 1 (Homo sapiens) (UniProt P11387); assay: Inhibition of human DNA topoisomerase 1 assessed as effect on relaxation of superhelical plasmid
T1 sequence (whole entry): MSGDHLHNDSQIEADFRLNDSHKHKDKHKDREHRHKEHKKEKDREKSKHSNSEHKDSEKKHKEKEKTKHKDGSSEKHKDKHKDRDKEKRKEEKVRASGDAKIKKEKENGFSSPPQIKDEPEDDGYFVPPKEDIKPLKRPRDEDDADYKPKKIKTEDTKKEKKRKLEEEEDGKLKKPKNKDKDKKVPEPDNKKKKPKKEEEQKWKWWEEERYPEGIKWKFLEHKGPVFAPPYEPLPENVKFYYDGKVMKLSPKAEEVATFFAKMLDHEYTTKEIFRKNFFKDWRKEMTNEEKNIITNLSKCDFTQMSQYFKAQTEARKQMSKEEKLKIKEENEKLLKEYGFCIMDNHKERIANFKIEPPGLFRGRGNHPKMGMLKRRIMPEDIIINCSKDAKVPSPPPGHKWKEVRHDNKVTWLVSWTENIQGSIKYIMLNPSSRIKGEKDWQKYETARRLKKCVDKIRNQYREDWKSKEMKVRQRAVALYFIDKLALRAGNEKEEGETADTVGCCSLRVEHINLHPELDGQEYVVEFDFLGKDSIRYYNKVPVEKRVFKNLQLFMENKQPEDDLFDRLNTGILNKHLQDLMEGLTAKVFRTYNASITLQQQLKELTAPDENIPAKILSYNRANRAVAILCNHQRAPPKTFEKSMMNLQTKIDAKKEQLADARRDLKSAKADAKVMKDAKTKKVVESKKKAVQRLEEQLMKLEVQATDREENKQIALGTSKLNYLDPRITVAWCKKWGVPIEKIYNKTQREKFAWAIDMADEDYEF

Compound: CCCCCCC(C)CCCCCCCCCOC[C@H](O)COC1[C@@H](O)[C@H](O)[C@@H](O)[C@@H]1O (stereo partly drawn) [SACROTRIDE A]
- EC50 (A549): > 10 µg/mL
- EC50 (SK-OV-3): 9.5 µg/mL (≈ 20.5 µM)
- EC50 (SK-MEL-2): > 10 µg/mL
- EC50 (XF498): 9.8 µg/mL (≈ 21.2 µM)
- EC50 (HCT-15): 9.4 µg/mL (≈ 20.3 µM)
- Activity (Simian virus 40 [1]): Dose-dependent effect
- inhibition at 800 µM (Simian virus 40 [2]): > 90%
- Activity [3]: inactive
